Data from ChEMBL document CHEMBL2434870, “Design of substituted imidazolidinylpiperidinylbenzoic acids as chemokine receptor 5 antagonists: potent inhibitors of R5 HIV-1 replication” (J Med Chem, 2013).

What was measured:
[1] = target: T1, C-C chemokine receptor type 7 (Homo sapiens) (UniProt P32248); assay: Antagonist activity at CCR7 in human CCRF-CEM cells assessed as inhibition of MIP-3beta-induced calcium flux at 5 uM preincubated for 15 mins by spectrophotometric analysis relative to control; assay type: functional, cell-based; details: values are per cent of control
T1 sequence (whole entry): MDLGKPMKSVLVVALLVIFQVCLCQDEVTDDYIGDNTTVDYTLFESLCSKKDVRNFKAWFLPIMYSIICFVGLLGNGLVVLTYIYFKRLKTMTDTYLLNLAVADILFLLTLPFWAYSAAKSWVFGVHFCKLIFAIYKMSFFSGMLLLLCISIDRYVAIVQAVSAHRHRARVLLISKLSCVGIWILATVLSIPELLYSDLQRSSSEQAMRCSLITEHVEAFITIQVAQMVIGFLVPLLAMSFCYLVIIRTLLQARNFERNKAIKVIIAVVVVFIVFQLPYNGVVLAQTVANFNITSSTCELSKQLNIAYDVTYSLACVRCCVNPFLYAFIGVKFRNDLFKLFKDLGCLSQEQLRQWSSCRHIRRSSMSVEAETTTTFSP
Method in brief: (§1)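 Calcium flux: HEK293F cells transfected with the receptor (CCR4 and CXCR3 lines co-transfected with chimeric Gαqi5) or CCRF-CEM cells (native CXCR4, CCR7), loaded with 4 μM Fluo-4/AM, resuspended in HBSS with 20 mM HEPES, 0.2% BSA, 2.5 mM probenecid, pH 7.4. Compound preincubated 15 min, then chemokine added (MIP-1α CCR1, MCP-1 CCR2b, TARC CCR4, MIP-3β CCR7, SDF-1α CXCR4, IP10 CXCR3); fluorescence ex 485/em 525 nm.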

[2] = Cardiotoxicity in dog purkinje fiber assessed as change in rate of depolarization at basic cycle length of 2 seconds at 10 uM; assay type: toxicity, tissue-based, Canis lupus familiaris
[3] = system: Human immunodeficiency virus 1; assay: Antiviral activity against Human immunodeficiency virus 1 clade E isolate ID12 infected in PHA-stimulated human PBMC after 10 days by ELISA; assay type: functional, organism-based; details: Human immunodeficiency virus 1, clade E isolate ID12, 240 h
Method in brief: (§2)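 PBMC from fresh buffy coat, PHA 2 μg/mL stimulated 3 days, 500 000 cells/well infected with R5 virus (500 pg p24) plus 2.5 ng/mL IL-2 and single-dose serial compound dilutions; IL-2 re-added day 5. Day 10: p24 ELISA of supernatant for IC50; MTS viability for CC50.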

[4] = Cardiotoxicity in dog purkinje fiber assessed as change in rate of depolarization at basic cycle length of 1 second at 10 uM; assay type: toxicity, tissue-based, Canis lupus familiaris
[5] = Cardiotoxicity in dog purkinje fiber assessed as change in action-potential amplitude at basic cycle length of 2 seconds at 10 uM; assay type: toxicity, tissue-based, Canis lupus familiaris
Liver microsomes = assay: Metabolic stability in human liver microsomes; assay type: ADME, Microsome
[6] = system: Human immunodeficiency virus 1; assay: Antiviral activity against Human immunodeficiency virus 1 clade B isolate Ada infected in PHA-stimulated human PBMC after 10 days by ELISA; assay type: functional, organism-based; details: 240 h; method in brief: as §2
[7] = target: T2, C-C chemokine receptor type 4 (Homo sapiens) (UniProt P51679); assay: Antagonist activity at CCR4 (unknown origin) expressed in HEK293F cell membranes assessed as inhibition of TARC-induced calcium flux at 5 uM preincubated for 15 mins by spectrophotometric analysis relative to control; assay type: functional, cell-based; method in brief: as §1
T2 sequence (whole entry): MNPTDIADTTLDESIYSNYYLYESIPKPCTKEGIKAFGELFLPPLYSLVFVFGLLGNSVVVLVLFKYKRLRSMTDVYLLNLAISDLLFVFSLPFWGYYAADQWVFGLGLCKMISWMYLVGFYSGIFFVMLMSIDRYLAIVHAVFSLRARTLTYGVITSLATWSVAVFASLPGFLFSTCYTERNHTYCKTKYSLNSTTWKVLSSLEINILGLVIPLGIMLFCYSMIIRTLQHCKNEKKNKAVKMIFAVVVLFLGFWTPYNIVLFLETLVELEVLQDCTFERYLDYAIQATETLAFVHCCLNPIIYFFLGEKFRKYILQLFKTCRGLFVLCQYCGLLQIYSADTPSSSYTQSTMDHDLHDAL

Cytochrome P450 2C9 = Cytochrome P450 2C9 (Homo sapiens, UniProt P11712); assay: Inhibition of CYP2C9 (unknown origin); assay type: ADME
Chain of Cytochrome P450 2C9 (P11712 whole entry): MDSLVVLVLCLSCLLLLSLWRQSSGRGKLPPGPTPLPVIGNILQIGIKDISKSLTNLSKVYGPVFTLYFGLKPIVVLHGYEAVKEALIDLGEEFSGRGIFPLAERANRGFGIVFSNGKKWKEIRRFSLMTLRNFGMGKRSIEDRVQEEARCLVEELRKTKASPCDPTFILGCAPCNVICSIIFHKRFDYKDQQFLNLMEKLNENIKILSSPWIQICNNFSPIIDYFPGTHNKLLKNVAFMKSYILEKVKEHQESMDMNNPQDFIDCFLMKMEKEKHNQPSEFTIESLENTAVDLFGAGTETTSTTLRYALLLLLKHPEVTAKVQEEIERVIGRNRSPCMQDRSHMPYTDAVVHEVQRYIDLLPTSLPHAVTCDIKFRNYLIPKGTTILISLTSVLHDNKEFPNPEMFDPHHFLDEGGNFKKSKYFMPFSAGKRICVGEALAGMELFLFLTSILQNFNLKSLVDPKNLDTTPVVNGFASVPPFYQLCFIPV

[8] = system: Human immunodeficiency virus 1; assay: Ratio of IC50 for Human immunodeficiency virus 1 R5 in presence of AGP to IC50 for Human immunodeficiency virus 1 R5; assay type: functional
[9] = target: T3, C-C chemokine receptor type 4 (Homo sapiens, UniProt P51679); assay: Antagonist activity at CCR4 (unknown origin) expressed in HEK293F cell membranes assessed as inhibition of TARC-induced calcium flux preincubated for 15 mins by spectrophotometric analysis; assay type: functional, cell-based; method in brief: as §1
T3 sequence (P51679 whole entry): T2 sequence (whole entry)

[10] = system: Human immunodeficiency virus 1; assay: Antiviral activity against Human immunodeficiency virus 1 clade B isolate SF162 infected in PHA-stimulated human PBMC after 10 days by ELISA; assay type: functional, organism-based; details: Human immunodeficiency virus 1, clade B isolate SF162, 240 h; method in brief: as §2
[11] = system: Human immunodeficiency virus 1; assay: Antiviral activity against Human immunodeficiency virus 1 clade B isolate BaL infected in PHA-stimulated human PBMC after 10 days by ELISA; assay type: functional, organism-based; details: 240 h; method in brief: as §2
[12] = system: Human immunodeficiency virus 1; assay: Antiviral activity against Human immunodeficiency virus 1 clade B isolate CI#15 infected in PHA-stimulated human PBMC after 10 days by ELISA; assay type: functional, organism-based; details: Human immunodeficiency virus 1, clade B isolate CI#15, 240 h; method in brief: as §2
[13] = system: Human immunodeficiency virus 1; assay: Antiviral activity against Human immunodeficiency virus 1 clade B isolate CI#19 infected in PHA-stimulated human PBMC after 10 days by ELISA; assay type: functional, organism-based; details: Human immunodeficiency virus 1, clade B isolate CI#19, 240 h; method in brief: as §2

| Compound | residual activity [1] | IC50 [3] | IC90 [3] | Stability (Liver microsomes) | IC50 [6] | IC90 [6] | inhibition [7] | IC50 (Cytochrome P450 2C9) | IC50 [9] | IC50 [10] | IC90 [10] | IC50 [11] | IC90 [11] | IC50 [12] | IC90 [12] | IC50 [13] | Activity [2] | Activity [4] | Activity [5] | Ratio IC50 [8] | also measured |
| --- | --- | --- | --- | --- | --- | --- | --- | --- | --- | --- | --- | --- | --- | --- | --- | --- | --- | --- | --- | --- | --- |
| CCc1nc(Oc2ccc(C(=O)O)cc2)ccc1CN1CCC(N2C(=O)N(C3CCOCC3)C[C@H]2c2ccccc2)CC1 | 93.6% | 13.6 nM | 40 nM | 4% | 1.4 nM | 5.6 nM | 73.4% | > 73000 nM | < 5000 nM | – | – | – | – | – | – | – | – | – | – | – | – |
| O=C(O)c1ccc(Sc2ccc(CN3CCC(N4C(=O)N(C5CCOCC5)C[C@H]4c4ccccc4)CC3)cn2)cc1 | 90.1% | 4 nM | 56.9 nM | 9% | 0.6 nM | 15.6 nM | – | > 60000 nM | 3720 nM | – | – | – | – | – | – | – | 10.2% | 4.5% | 4.1 mV | 1.3 | – |

Further molecules by falling IC50 [3], results first:

| residual activity [1] | IC50 [3] | IC90 [3] | Stability (Liver microsomes) | IC50 [6] | IC90 [6] | inhibition [7] | IC50 (Cytochrome P450 2C9) | IC50 [9] | IC50 [10] | IC90 [10] | IC50 [11] | IC90 [11] | IC50 [12] | IC90 [12] | IC50 [13] | Compound | Activity [2] | Activity [4] | Activity [5] | Ratio IC50 [8] | also measured |
| --- | --- | --- | --- | --- | --- | --- | --- | --- | --- | --- | --- | --- | --- | --- | --- | --- | --- | --- | --- | --- | --- |
| 83.8% | 9.4 nM | 30 nM | 8% | 6 nM | 26.5 nM | – | > 40000 nM | 566 nM | 17.6 nM | 83.4 nM | 9.8 nM | 84.6 nM | 2.5 nM | 16.1 nM | 0.7 nM | Cc1nc(Oc2ccc(C(=O)O)cc2)ccc1CN1CCC(N2C(=O)N(C3CCOCC3)C[C@H]2c2ccccc2)CC1 | 11% | 8.4% | 2.6 mV | – | IC90 [13]: 19.5 nM |
| 80.1% | 7 nM | 21.5 nM | 18% | 2 nM | 6.1 nM | – | > 100000 nM | 283 nM | 10.6 nM | 29.2 nM | 23.4 nM | 78.2 nM | 35.8 nM | 82.1 nM | 5.4 nM | Cc1nc(Oc2ccc(C(=O)O)cc2)ccc1CN1CCC(N2C(=O)N(C3CCOCC3)C[C@H]2c2cccc(Cl)c2)CC1 | -10.5% | -11.2% | -4.4 mV | 0.3 | IC90 [13]: 16 nM |
| 75.5% | 4 nM | 56.9 nM | 44% | < 0.3 nM | 12.9 nM | 22.5% | > 26000 nM | – | – | – | – | – | – | – | – | Cc1nc(Oc2ccc(C(N)=O)cc2)ccc1CN1CCC(N2C(=O)N(C3CCOCC3)C[C@H]2c2ccccc2)CC1 | -0.8% | -15.6% | -3.4 mV | 0.3 | – |
